Data: ChEMBL document CHEMBL1158443, “Discovery of novel lipophilic inhibitors of OXA-10 enzyme (class D beta-lactamase) by screening amino analogs and homologs of citrate and isocitrate” (Bioorg Med Chem Lett, 2009)

T1: Imipenem-hydrolyzing beta-lactamase (Enterobacter cloacae) (UniProt P52663)
T1 sequence (whole entry): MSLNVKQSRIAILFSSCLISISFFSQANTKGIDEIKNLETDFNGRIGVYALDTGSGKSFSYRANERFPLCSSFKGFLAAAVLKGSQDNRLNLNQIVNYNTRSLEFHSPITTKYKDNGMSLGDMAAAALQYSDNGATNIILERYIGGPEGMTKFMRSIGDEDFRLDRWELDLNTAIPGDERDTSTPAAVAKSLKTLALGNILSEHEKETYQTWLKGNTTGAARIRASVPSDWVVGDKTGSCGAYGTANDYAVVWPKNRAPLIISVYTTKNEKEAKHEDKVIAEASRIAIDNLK

B1: Imipenem-hydrolyzing beta-lactamase (Enterobacter cloacae), P52663 (protein)
chain: T1 sequence (whole entry)
B2: Beta-lactamase OXA-10 (Pseudomonas aeruginosa), P14489 (protein)
chain: MKTFAAYVIIACLSSTALAGSITENTSWNKEFSAEAVNGVFVLCKSSSKSCATNDLARASKEYLPASTFKIPNAIIGLETGVIKNEHQVFKWDGKPRAMKQWERDLTLRGAIQVSAVPVFQQIAREVGEVRMQKYLKKFSYGNQNISGGIDKFWLEGQLRISAVNQVEFLESLYLNKLSASKENQLIVKEALVTEAAPEYLVHSKTGFSGVGTESNPGVAWWVGWVEKETEVYFFAFNMDIDNESKLPLRKSIPTKIMESEGIIGG

How the values were obtained:
[1] = Inhibition of TEM1 beta-lactamase assessed as residual activity at 100 uM at pH 7 using phosphate buffer by spectrophotometry; values are per cent of control
Bacillus cereus [2] = experiment: Inhibition of Bacillus cereus BC2 beta-lactamase assessed as residual activity at 100 uM at pH 7 using HEPES buffer by spectrophotometry; values are per cent of control
Bacillus cereus [3] = experiment: Inhibition of Bacillus cereus BC2 beta-lactamase assessed as residual activity at 100 uM at pH 5 using acetate buffer by spectrophotometry; values are per cent of control
[4] = molecular target: Beta-lactamase (Enterobacter cloacae) (UniProt P05364); experiment: Inhibition of Enterobacter cloacae P99 beta-lactamase assessed as residual activity at 100 uM at pH 7 using phosphate buffer by spectrophotometry; values are per cent of control
Chain of Beta-lactamase (Enterobacter cloacae) (P05364 21-381 limits assumed): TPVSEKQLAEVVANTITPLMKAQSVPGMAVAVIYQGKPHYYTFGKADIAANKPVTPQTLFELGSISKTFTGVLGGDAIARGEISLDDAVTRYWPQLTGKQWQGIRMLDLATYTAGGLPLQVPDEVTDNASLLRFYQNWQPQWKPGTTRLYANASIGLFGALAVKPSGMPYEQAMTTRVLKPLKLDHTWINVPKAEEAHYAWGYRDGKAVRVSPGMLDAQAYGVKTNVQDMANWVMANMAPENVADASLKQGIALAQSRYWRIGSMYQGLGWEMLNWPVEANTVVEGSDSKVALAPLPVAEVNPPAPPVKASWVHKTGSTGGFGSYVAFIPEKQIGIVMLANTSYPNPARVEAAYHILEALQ

[5] = molecular target: T1, Imipenem-hydrolyzing beta-lactamase (Enterobacter cloacae); experiment: Inhibition of Enterobacter cloacae NMCA beta-lactamase assessed as residual activity at 100 uM at pH 7 using phosphate buffer by spectrophotometry; values are per cent of control
[6] = molecular target: Beta-lactamase (Bacillus licheniformis) (UniProt P00808); experiment: Inhibition of Bacillus licheniformis BS3 beta-lactamase assessed as residual activity at 100 uM at pH 7 using phosphate buffer by spectrophotometry; values are per cent of control
Chain of Beta-lactamase (Bacillus licheniformis) (P00808 whole entry): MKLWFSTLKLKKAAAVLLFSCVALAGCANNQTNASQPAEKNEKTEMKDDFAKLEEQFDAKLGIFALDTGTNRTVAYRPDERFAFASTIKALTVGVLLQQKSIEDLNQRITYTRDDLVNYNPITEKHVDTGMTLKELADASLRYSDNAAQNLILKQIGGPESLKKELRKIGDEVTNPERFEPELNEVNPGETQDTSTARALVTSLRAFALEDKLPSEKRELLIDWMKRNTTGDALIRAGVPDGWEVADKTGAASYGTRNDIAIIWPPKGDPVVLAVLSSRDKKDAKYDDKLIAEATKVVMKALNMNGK

[7] = molecular target: Beta-lactamase OXA-10 (Pseudomonas aeruginosa) (UniProt P14489); experiment: Inhibition of Pseudomonas aeruginosa OXA10 beta-lactamase assessed as residual activity at 100 uM at pH 7 using phosphate buffer by spectrophotometry; values are per cent of control
Beta-lactamase = Beta-lactamase (Bacillus licheniformis, UniProt P00808); experiment: Inhibition of Bacillus licheniformis BS3 beta-lactamase at pH 5
Chain of Beta-lactamase (P00808 whole entry): as above

[8] = Competitive inhibition of TEM1 beta-lactamase at pH 5
Method in brief: (§1)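 Ki came from plotting v0/vi against inhibitor concentration. v0/vi is the ratio of nitrocefin hydrolysis rates without and with inhibitor, monitored spectrophotometrically at 482 nm. Enzyme (1-100 nM) was preincubated with inhibitor for 30 min at 37 °C in the buffer for the stated pH.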

[9] = molecular target: Beta-lactamase VIM-4 (Pseudomonas aeruginosa) (UniProt Q8KRJ3); experiment: Inhibition of Pseudomonas aeruginosa VIM4 beta-lactamase assessed as residual activity at 100 uM at pH 7 using HEPES buffer by spectrophotometry; values are per cent of control
Beta-lactamase OXA-10 [10] = molecular target: T2, Beta-lactamase OXA-10 (Pseudomonas aeruginosa, UniProt P14489); experiment: Competitive inhibition of Pseudomonas aeruginosa OXA10 beta-lactamase at pH 7
Method in brief: as §1

[11] = Inhibition of TEM1 beta-lactamase assessed as residual activity at 100 uM at pH 5 using acetate buffer by spectrophotometry; values are per cent of control
[12] = molecular target: Beta-lactamase (Enterobacter cloacae) (UniProt P05364); experiment: Inhibition of Enterobacter cloacae P99 beta-lactamase assessed as residual activity at 100 uM at pH 5 using acetate buffer by spectrophotometry; values are per cent of control
[13] = molecular target: T1, Imipenem-hydrolyzing beta-lactamase (Enterobacter cloacae); experiment: Inhibition of Enterobacter cloacae NMCA beta-lactamase assessed as residual activity at 100 uM at pH 5 using acetate buffer by spectrophotometry; values are per cent of control
[14] = molecular target: Beta-lactamase (Bacillus licheniformis) (UniProt P00808); experiment: Inhibition of Bacillus licheniformis BS3 beta-lactamase assessed as residual activity at 100 uM at pH 5 using acetate buffer by spectrophotometry; values are per cent of control
[15] = molecular target: Beta-lactamase OXA-10 (Pseudomonas aeruginosa) (UniProt P14489); experiment: Inhibition of Pseudomonas aeruginosa OXA10 beta-lactamase assessed as residual activity at 100 uM at pH 5 using acetate buffer by spectrophotometry; values are per cent of control
[16] = Activity of TEM1 beta-lactamase
Bacillus cereus [17] = experiment: Activity of Bacillus cereus BC2 beta-lactamase
[18] = Ratio of Kcat to Km for TEM1 beta-lactamase
[19] = molecular target: T1, Imipenem-hydrolyzing beta-lactamase (Enterobacter cloacae); experiment: Ratio of Kcat to Km for Enterobacter cloacae NMCA beta-lactamase
[20] = molecular target: Beta-lactamase OXA-10 (Pseudomonas aeruginosa) (UniProt P14489); experiment: Ratio of Kcat to Km for Pseudomonas aeruginosa OXA10 beta-lactamase
Bacillus cereus [21] = experiment: Ratio of Kcat to Km for Bacillus cereus BC2 beta-lactamase
[22] = molecular target: Beta-lactamase VIM-4 (Pseudomonas aeruginosa) (UniProt Q8KRJ3); experiment: Ratio of Kcat to Km for Pseudomonas aeruginosa VIM4 beta-lactamase
Beta-lactamase OXA-10 [23] = molecular target: T2, Beta-lactamase OXA-10; experiment: Inactivation of Pseudomonas aeruginosa OXA10 beta-lactamase at pH 7
[24] = test system: O=C(Cc1cccs1)N[C@@H]1C(=O)N2C(C(=O)O)=C(/C=C/c3ccc([N+](=O)[O-])cc3[N+](=O)[O-])CS[C@H]12; experiment: Activity of Pseudomonas aeruginosa VIM4 beta-lactamase
[25] = substrate: O=C(Cc1cccs1)N[C@@H]1C(=O)N2C(C(=O)O)=C(/C=C/c3ccc([N+](=O)[O-])cc3[N+](=O)[O-])CS[C@H]12; experiment: Activity of Enterobacter cloacae NMCA beta-lactamase
[26] = substrate: O=C(Cc1cccs1)N[C@@H]1C(=O)N2C(C(=O)O)=C(/C=C/c3ccc([N+](=O)[O-])cc3[N+](=O)[O-])CS[C@H]12; experiment: Activity of Pseudomonas aeruginosa OXA10 beta-lactamase

Row | Molecule | residual activity [1] [%] | residual activity (Bacillus cereus [3]) [%] | residual activity [4] [%] | residual activity [5] [%] | residual activity [6] [%] | residual activity [7] [%] | residual activity [9] [%] | other results
1 | COC(=O)C(N)(CC(=O)OCc1ccccc1)CC(=O)OCc1ccccc1 | 81 | 93 | 100 | 63 | 100 | 100 |  | residual activity (Bacillus cereus [2]): 100%
2 | O=C(O)CC(O)(CC(=O)O)C(=O)O [CITRIC ACID] |  |  |  |  |  |  |  | Ki (Beta-lactamase): 490 µM
3 | COC(=O)C(CC(=O)OCc1ccccc1)(CC(=O)OCc1ccccc1)NC(=O)COc1ccccc1 |  |  |  |  |  | 10 |  | 
4 | NC(CC(=O)O)(CC(=O)O)C(=O)O | 95 |  | 81 |  | 88 |  | 100 | Ki [8]: 150 µM
5 | O=C(COc1ccccc1)NC(CC(=O)OCc1ccccc1)(CC(=O)OCc1ccccc1)C(=O)OCc1ccccc1 |  |  |  |  |  | 10 |  | Ki (Beta-lactamase OXA-10 [10]): 20 µM
6 | NC(C(=O)O)C(CC(=O)O)C(=O)O (configuration not stated) | 100 | 100 | 100 | 100 | 85 | 92 | 94 | residual activity [11]: 90%; residual activity [12]: 94%; residual activity [13]: 86%; residual activity [14]: 97%; residual activity [15]: 85%
7 | COC(=O)CC(N)(CC(=O)OC)C(=O)O | 99 | 100 | 100 | 95 | 95 | 100 | 100 | residual activity [11]: 87%; residual activity (Bacillus cereus [2]): 100%; residual activity [12]: 73%; residual activity [13]: 99%; residual activity [14]: 100%; residual activity [15]: 79%
8 | COC(=O)C(CC(=O)O)(CC(=O)O)NC(=O)COc1ccccc1 | 98 | 100 | 85 | 66 | 96 | 100 | 100 | residual activity (Bacillus cereus [2]): 86%
9 | O=C(O)CC(CC(=O)O)(NC(=O)COc1ccccc1)C(=O)O | 96 | 100 | 97 | 96 | 80 | 84 | 100 | residual activity [11]: 100%; residual activity [12]: 100%; residual activity [13]: 85%; residual activity [14]: 70%; residual activity [15]: 82%
10 | O=C(Cc1cccs1)N[C@@H]1C(=O)N2C(C(=O)O)=C(/C=C/c3ccc([N+](=O)[O-])cc3[N+](=O)[O-])CS[C@H]12 |  |  |  |  |  |  |  | Km [16]: 20 µM; kcat [16]: 50 s⁻¹; Km (Bacillus cereus [17]): 10 µM; kcat (Bacillus cereus [17]): 40 s⁻¹; Ratio [18]: 2.5 ×10⁶ /M/s; Ratio [19]: 3.5 ×10⁶ /M/s; Ratio [20]: 2 ×10⁷ /M/s; Ratio (Bacillus cereus [21]): 4 ×10⁶ /M/s; Ratio [22]: 4 ×10⁶ /M/s
11 | CCOC(=O)C1CC(=O)NC1C(=O)OCC (configuration not stated) | 100 | 100 | 100 | 100 | 100 | 91 | 94 | residual activity [11]: 86%; residual activity [12]: 100%; residual activity [13]: 93%; residual activity [14]: 100%; residual activity [15]: 87%
12 | COC(=O)C(N)(CC(=O)O)CC(=O)O | 99 | 90 | 100 | 94 | 96 | 96 | 100 | residual activity [11]: 92%; residual activity (Bacillus cereus [2]): 100%; residual activity [12]: 93%; residual activity [13]: 96%; residual activity [14]: 97%; residual activity [15]: 83%
13 | CCOC(=O)CCC1(C(=O)OCC)CCC(=O)N1 (configuration not stated) | 94 | 100 | 100 | 100 | 85 | 97 | 96 | residual activity [11]: 80%; residual activity [12]: 100%; residual activity [13]: 100%; residual activity [14]: 96%; residual activity [15]: 98%
14 | NC(CC(=O)OCc1ccccc1)(CC(=O)OCc1ccccc1)C(=O)OCc1ccccc1 | 100 | 90 |  |  | 100 | 10 |  | Ki (Beta-lactamase OXA-10 [23]): 95 µM
15 | O=C(O)CC(C(=O)O)C(O)C(=O)O (configuration not stated) [ISOCITRATE] |  |  |  |  |  |  |  | Ki (Beta-lactamase): 2200 µM
16 | COC(=O)CC(N)(CC(=O)OC)C(=O)OCc1ccccc1 |  | 100 |  |  |  | 100 |  | 
17 | Beta-lactamase VIM-4 (Pseudomonas aeruginosa) (from UniProt Q8KRJ3) |  |  |  |  |  |  |  | Km [24]: 10 µM; kcat [24]: 40 s⁻¹
18 | CCOC(=O)CC(N)(CC(=O)OCC)C(=O)OCC | 71 | 93 | 87 |  | 82 |  |  | residual activity (Bacillus cereus [2]): 92%
19 | COC(=O)CC(CC(=O)OC)(NC(=O)Cc1ccccc1)C(=O)OC |  |  |  |  |  |  |  | residual activity (Bacillus cereus [2]): 100%
20 | B1 |  |  |  |  |  |  |  | Km [25]: 40 µM; kcat [25]: 130 s⁻¹
21 | B2 |  |  |  |  |  |  |  | Km [26]: 20 µM; kcat [26]: 400 s⁻¹
